This is an account of results in ChEMBL document CHEMBL2040795, “Synthesis, biological evaluation, and structure-activity relationships of 2-[2-(benzoylamino)benzoylamino]benzoic acid analogues as inhibitors of adenovirus replication” (J Med Chem, 2012).

SMILES strings stand for the structures.

Tested on in the first data set: not listed separately
Nature of the data set: Cytotoxicity against human A549 cells assessed as viability at 60 uM after 24 hrs by XTT assay. It is filed as cell-based. As to conditions: read-out: Activity. In outline: (§1)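 About 15000 A549 cells per well were seeded the day before. Compound was added in DMEM with 0.75 g/L NaHCO3 and 20 mM HEPES, then incubated 24 h at 37 °C, 5% CO2. XTT was added 4 h before reading formazan absorbance at 450 nm. Values are percentage viable cells, with DMSO baseline toxicity subtracted (0.15% DMSO at 30 μM, 0.30% at 60 μM).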
(In general: Tetrazolium dyes change colour on reduction, which living cells bring about.)
As for `O=C(Nc1ccccc1C(=O)Nc1ccccc1C(=O)O)c1ccccc1`, the viability at 24 h, 60 µM came out at 83%.
As for `O=C(Nc1ccccc1C(=O)Nc1ccccc1C(=O)O)c1ccccc1F`, the viability at 24 h, 60 µM was found to be 83%.
Same read-out and setting: as for `O=C(Nc1ccc(Cl)cc1C(=O)Nc1ccccc1C(=O)O)c1ccccc1F`, the figure is 88%; as for `COc1ccc(C(=O)Nc2ccccc2C(=O)O)c(NC(=O)c2ccccc2F)c1`, 94%.
Same read-out and setting: as for `COc1ccc(NC(=O)c2ccccc2F)c(C(=O)Nc2ccccc2C(=O)O)c1`, the figure is 84%; as for `O=C(Nc1cc(F)c(F)cc1C(=O)Nc1ccccc1C(=O)O)c1ccccc1F`, 96%.
Turning to `Nc1ccn(C[C@@H](CO)OCP(=O)(O)O)c(=O)n1` [CIDOFOVIR], the viability at 24 h, 60 µM was determined as 98%.

Tested on in a further data set: not listed separately
The data set can be described thus: Aqueous solubility of the compound in water. It is filed as physicochemical. As to conditions: buffer.
With `CCOC(=O)c1ccccc1NC(=O)c1ccccc1NC(=O)c1ccccc1`, the solubility result is listed as “Insoluble”.

Tested on in the next data set: not listed separately
Nature of the data set: Chemical solubility of the compound in DMSO.
Details: not given
Type of data set: physicochemical.
On to `CCOC(=O)c1ccccc1NC(=O)c1ccccc1NC(=O)c1ccccc1`, for which the solubility result is “Insoluble”.

The next data set relates to Human adenovirus 5. Nature of the data set: Antiviral activity against Adenovirus type 5 F2853-5b infected in human A549 cells assessed as inhibition of viral replication after 24 hrs by RT-PCR analysis. Type of data set: functional, organism-based. As to conditions: Human mastadenovirus C, A549, 24 h. In outline: (§2)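 Ad5-infected A549 cells incubated with compound for 24 h. DNA was then extracted and newly synthesized viral DNA quantified by real-time PCR of the hexon gene, normalized to cellular RNaseP gene. […] EC50 determined for selected compounds.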
By EC50 is commonly meant the midpoint of the concentration-response curve. Take `O=C(Nc1ccccc1C(=O)Nc1ccccc1C(=O)O)c1ccccc1F`: the EC50 was found to be 2300 nM.
The same measure, in the same setting: with `O=C(Nc1ccc(Cl)cc1C(=O)Nc1ccccc1C(=O)O)c1ccccc1F` the figure was 570 nM; with `COc1ccc(C(=O)Nc2ccccc2C(=O)O)c(NC(=O)c2ccccc2F)c1`, 2300 nM; with `COc1ccc(NC(=O)c2ccccc2F)c(C(=O)Nc2ccccc2C(=O)O)c1`, 1400 nM.
On the same count and under the same terms, with `O=C(Nc1cc(F)c(F)cc1C(=O)Nc1ccccc1C(=O)O)c1ccccc1F` the figure was 580 nM.

Tested on in the next data set: not listed separately
Nature of the data set: Cytotoxicity against human A549 cells assessed as viability at 30 uM after 24 hrs by XTT assay. As to conditions: read-out: Activity. Type of data set: cell-based. In outline:
as §1
For `O=C(Nc1ccccc1C(=O)Nc1ccccc1C(=O)O)c1ccccc1`, the viability at 24 h, 30 µM was 82%.
On the same count and under the same terms, as for `O=C(Nc1ccccc1C(=O)Nc1ccccc1C(=O)O)c1ccccc1F`, the figure is 85%.
Same read-out and setting: as for `O=C(Nc1ccc(Cl)cc1C(=O)Nc1ccccc1C(=O)O)c1ccccc1F`, the figure is 91%; as for `COc1ccc(C(=O)Nc2ccccc2C(=O)O)c(NC(=O)c2ccccc2F)c1`, 92%; as for `COc1ccc(NC(=O)c2ccccc2F)c(C(=O)Nc2ccccc2C(=O)O)c1`, 84%.
In the case of `O=C(Nc1cc(F)c(F)cc1C(=O)Nc1ccccc1C(=O)O)c1ccccc1F`, the viability at 24 h, 30 µM is 96%.
On the same count and under the same terms, as for `Nc1ccn(C[C@@H](CO)OCP(=O)(O)O)c(=O)n1` [CIDOFOVIR], the figure is 100%.

The test system of another data set is Human adenovirus 5. Nature of the data set: Antiviral activity against Adenovirus type 5 F2853-5b infected in human A549 cells assessed as inhibition of viral replication at 15 uM after 24 hrs by RT-PCR analysis. Type of data set: functional. The following applies: Human mastadenovirus C, A549, 24 h. In outline: as §2
A word on the inhibition: it is the change of the read-out against control, counted positive when it falls. Consider `O=C(Nc1ccccc1C(=O)Nc1ccccc1C(=O)O)c1ccccc1`, for which the inhibition at 15 µM came out at 91%.
Same read-out and setting: with `COc1ccc(C(=O)Nc2ccccc2C(=O)Nc2ccccc2C(=O)O)cc1` the figure was 67%; with `Cc1ccccc1C(=O)Nc1cccc(C(=O)Nc2ccccc2C(=O)O)c1`, 7%.
For the molecule `CCOC(=O)c1cccc(NC(=O)c2ccccc2NC(=O)c2ccccc2)c1`, the inhibition at 15 µM turned out to be 0%.
On the same count and under the same terms, as for `O=C(O)c1cccc(NC(=O)c2ccccc2NC(=O)c2ccccc2)c1`, the figure is 8%.
With `CCOC(=O)c1ccc(NC(=O)c2ccccc2NC(=O)c2ccccc2)cc1`, the inhibition at 15 µM stood at 8%.
For the molecule `O=C(O)c1ccc(NC(=O)c2ccccc2NC(=O)c2ccccc2)cc1`, the inhibition at 15 µM came out at 8%.
Same read-out and setting: with `CCOC(=O)c1ccccc1NC(=O)c1cccc(NC(=O)c2ccccc2)c1` the figure was 25%; with `O=C(Nc1cccc(C(=O)Nc2ccccc2C(=O)O)c1)c1ccccc1`, 39%.
The same measure, in the same setting: with `CCOC(=O)c1ccccc1NC(=O)c1ccc(NC(=O)c2ccccc2)cc1` the figure was 15%; with `O=C(Nc1ccc(C(=O)Nc2ccccc2C(=O)O)cc1)c1ccccc1`, 47%.
Consider `O=C(Nc1ccccc1C(=O)Nc1ccccc1)c1ccccc1`, for which the inhibition at 15 µM came to 18%.
Still for that read-out and setting: as for `Cc1ccc(NC(=O)c2ccccc2NC(=O)c2ccccc2C(=O)O)cc1`, the figure is 0%.
With `Cc1ccccc1C(=O)Nc1ccccc1C(=O)Nc1ccc(C(=O)O)cc1`, the inhibition at 15 µM turned out to be 20%.
Same read-out and setting: with `Cc1ccc(C(=O)Nc2ccccc2C(=O)Nc2ccccc2C(=O)O)cc1` the figure was 85%.
With `NC(=O)c1ccccc1NC(=O)c1cccc(NC(=O)c2ccccc2)c1`, the inhibition at 15 µM stood at 19%.
The same measure, in the same setting: with `Cc1ccc(C(=O)Nc2ccccc2C(=O)Nc2ccccc2C)cc1` the figure was 12%.
Consider `CC(=O)Nc1ccccc1C(=O)Nc1ccccc1C(=O)O`, for which the inhibition at 15 µM was 24%.
The same measure, in the same setting: as for `CS(=O)(=O)Nc1ccccc1C(=O)Nc1ccccc1C(=O)O`, the figure is 23%; as for `Cc1ccc(S(=O)(=O)Nc2ccccc2C(=O)Nc2ccccc2C(=O)O)cc1`, 8%; as for `CC(C)(C)C(=O)Nc1ccccc1C(=O)Nc1ccccc1C(=O)O`, 52%.
As for `O=C(O)c1ccccc1NC(=O)c1ccccc1NC(=O)C1CCCCC1`, the inhibition at 15 µM is 55%.
Same read-out and setting: as for `O=C(O)CCC(=O)Nc1ccccc1C(=O)Nc1ccccc1C(=O)O`, the figure is 0%; as for `O=C(Nc1ccccc1C(=O)Nc1ccccc1C(=O)O)c1ccccc1F`, 98%.
Still for that read-out and setting: as for `O=C(Nc1ccccc1C(=O)Nc1ccccc1C(=O)O)c1ccc(F)cc1`, the figure is 95%; as for `O=C(Cc1ccccc1)Nc1ccccc1C(=O)Nc1ccccc1C(=O)O`, 21%.
On the same count and under the same terms, as for `O=C(O)Cc1ccccc1NC(=O)c1ccccc1NC(=O)c1ccccc1`, the figure is 0%; as for `O=C(Cc1ccccc1NC(=O)c1ccccc1)Nc1ccccc1C(=O)O`, 0%; as for `O=C(Nc1ccccc1C(=O)Nc1cc(Cl)ccc1C(=O)O)c1ccccc1F`, 61%.
Take `O=C(Nc1ccccc1C(=O)Nc1ccc(Cl)cc1C(=O)O)c1ccccc1F`: the inhibition at 15 µM turned out to be 0%.
Same read-out and setting: with `COc1ccc(C(=O)O)c(NC(=O)c2ccccc2NC(=O)c2ccccc2F)c1` the figure was 0%; with `COc1ccc(NC(=O)c2ccccc2NC(=O)c2ccccc2F)c(C(=O)O)c1`, 78%.
On the same count and under the same terms, as for `O=C(Nc1ccccc1C(=O)Nc1cc(F)c(F)cc1C(=O)O)c1ccccc1F`, the figure is 0%.
Same read-out and setting: as for `O=C(Nc1cc(Cl)ccc1C(=O)Nc1ccccc1C(=O)O)c1ccccc1F`, the figure is 78%; as for `O=C(Nc1ccc(Cl)cc1C(=O)Nc1ccccc1C(=O)O)c1ccccc1F`, 91%.
As for `COc1ccc(C(=O)Nc2ccccc2C(=O)O)c(NC(=O)c2ccccc2F)c1`, the inhibition at 15 µM is 89%.
Still for that read-out and setting: as for `COc1ccc(NC(=O)c2ccccc2F)c(C(=O)Nc2ccccc2C(=O)O)c1`, the figure is 97%.
Regarding `O=C(Nc1cc(F)c(F)cc1C(=O)Nc1ccccc1C(=O)O)c1ccccc1F`, the inhibition at 15 µM worked out at 93%.

The next data set has as its system Human adenovirus 5. The data set can be described thus: Antiviral activity against Adenovirus type 5 F2853-5b infected in human A549 cells assessed as inhibition of viral replication at 5 uM after 24 hrs by RT-PCR analysis. As to conditions: Human mastadenovirus C, A549, 24 h. Type of data set: functional. In outline: as §2
Consider `O=C(Nc1ccccc1C(=O)Nc1ccccc1C(=O)O)c1ccccc1`, for which the inhibition at 5 µM amounted to 89%.
The same measure, in the same setting: with `COc1ccc(C(=O)Nc2ccccc2C(=O)Nc2ccccc2C(=O)O)cc1` the figure was 0%; with `Cc1ccccc1C(=O)Nc1cccc(C(=O)Nc2ccccc2C(=O)O)c1`, 5%.
Still for that read-out and setting: as for `Cc1ccc(NC(=O)c2ccccc2NC(=O)c2ccccc2C(=O)O)cc1`, the figure is 0%.
On the same count and under the same terms, as for `Cc1ccccc1C(=O)Nc1ccccc1C(=O)Nc1ccc(C(=O)O)cc1`, the figure is 0%; as for `Cc1ccc(C(=O)Nc2ccccc2C(=O)Nc2ccccc2C(=O)O)cc1`, 0%; as for `NC(=O)c1ccccc1NC(=O)c1cccc(NC(=O)c2ccccc2)c1`, 0%.
As to `Cc1ccc(C(=O)Nc2ccccc2C(=O)Nc2ccccc2C)cc1`, the inhibition at 5 µM was determined as 0%.
On the same count and under the same terms, as for `CC(=O)Nc1ccccc1C(=O)Nc1ccccc1C(=O)O`, the figure is 4%; as for `CS(=O)(=O)Nc1ccccc1C(=O)Nc1ccccc1C(=O)O`, 0%; as for `Cc1ccc(S(=O)(=O)Nc2ccccc2C(=O)Nc2ccccc2C(=O)O)cc1`, 2%.
The same measure, in the same setting: with `CC(C)(C)C(=O)Nc1ccccc1C(=O)Nc1ccccc1C(=O)O` the figure was 45%.
On the same count and under the same terms, as for `O=C(O)c1ccccc1NC(=O)c1ccccc1NC(=O)C1CCCCC1`, the figure is 20%; as for `O=C(O)CCC(=O)Nc1ccccc1C(=O)Nc1ccccc1C(=O)O`, 0%; as for `O=C(Nc1ccccc1C(=O)Nc1ccccc1C(=O)O)c1ccccc1F`, 96%.
Take `O=C(Nc1ccccc1C(=O)Nc1ccccc1C(=O)O)c1cccc(F)c1`: the inhibition at 5 µM amounted to 41%.
As for `O=C(Nc1ccccc1C(=O)Nc1ccccc1C(=O)O)c1ccc(F)cc1`, the inhibition at 5 µM turned out to be 76%.
Still for that read-out and setting: as for `O=C(Cc1ccccc1)Nc1ccccc1C(=O)Nc1ccccc1C(=O)O`, the figure is 32%; as for `O=C(O)Cc1ccccc1NC(=O)c1ccccc1NC(=O)c1ccccc1`, 0%; as for `O=C(Cc1ccccc1NC(=O)c1ccccc1)Nc1ccccc1C(=O)O`, 0%.
The same measure, in the same setting: with `O=C(Nc1ccccc1C(=O)Nc1cc(Cl)ccc1C(=O)O)c1ccccc1F` the figure was 0%; with `O=C(Nc1ccccc1C(=O)Nc1ccc(Cl)cc1C(=O)O)c1ccccc1F`, 0%; with `COc1ccc(C(=O)O)c(NC(=O)c2ccccc2NC(=O)c2ccccc2F)c1`, 0%.
Turning to `COc1ccc(NC(=O)c2ccccc2NC(=O)c2ccccc2F)c(C(=O)O)c1`, the inhibition at 5 µM is 28%.
Same read-out and setting: as for `O=C(Nc1ccccc1C(=O)Nc1cc(F)c(F)cc1C(=O)O)c1ccccc1F`, the figure is 0%.
Still for that read-out and setting: with `O=C(Nc1cc(Cl)ccc1C(=O)Nc1ccccc1C(=O)O)c1ccccc1F` the figure was 57%.
Still for that read-out and setting: with `O=C(Nc1ccc(Cl)cc1C(=O)Nc1ccccc1C(=O)O)c1ccccc1F` the figure was 89%; with `COc1ccc(C(=O)Nc2ccccc2C(=O)O)c(NC(=O)c2ccccc2F)c1`, 92%.
Turning to `COc1ccc(NC(=O)c2ccccc2F)c(C(=O)Nc2ccccc2C(=O)O)c1`, the inhibition at 5 µM came to 91%.
The same measure, in the same setting: as for `O=C(Nc1cc(F)c(F)cc1C(=O)Nc1ccccc1C(=O)O)c1ccccc1F`, the figure is 94%.
